As usually defined, the pIC50 is the negative decadic logarithm of the IC50, by convention in mol/L. High values mean a small IC50, low ones a large IC50. Usually half-life stands for the time needed for the level to fall by half in the phase considered. In general, solubility refers to the concentration that dissolves in the medium under given conditions. Low readings indicate little dissolved substance, high ones much dissolved substance.

One series concerns MCF7. The series is described as follows: Antiproliferative activity against human MCF7 cells after 24 hrs by MTT assay. It is filed as functional, cell-based. Conditions: MCF7, 24 h. On the technique in general: Tetrazolium assays rely on reduction of a dye to a coloured formazan, in cell work by metabolically active cells.
In another series the test system is BXPC-3. The series is described as follows: Antiproliferative activity against human BxPC3 cells after 24 hrs by MTT assay. It is filed as functional, cell-based. Conditions: BXPC-3, 24 h.
Another series deals with PC-3. The series is described as follows: Antiproliferative activity against human PC3 cells after 24 hrs by MTT assay. It is filed as functional, cell-based. Conditions: PC-3, 24 h.
The nature of series [1]: Half life in rat liver microsomes in presence of NADPH by HPLC method. The format is ADME, microsome. The method, boiled down: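 Compounds incubated with rat liver microsomes plus NADPH. Remaining compound quantified by HPLC at 0, 5, 10, 20, 30, 45, 60 and 90 min, and half-life calculated.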
A general note: Liver microsomes are vesicles of endoplasmic reticulum, rich in cytochrome P450 enzymes.

Series [2] is described as follows: Solubility of the compound in water at pH 7.4 by HPLC method. The format is physicochemical. The method, boiled down:
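Aqueous solubility measured at pH 7.4, with samples quantified by HPLC.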

pIC50: −log10 of the molar value. Converted amounts (≈) assume the structure as drawn.

`CCn1c(C(=O)N[C@@H](CO)CCCO)ccc1C(CC)(CC)c1ccc(OCS(=O)(=O)c2ccccc2)c(C)c1`: the values for the pIC50 with MCF7, with BXPC-3 and in the series with PC-3 were 4.53, 4.78 and 4.87, respectively.
As to `CCn1c(C(=O)N[C@@H](CC(=O)OC)C(=O)OC)ccc1C(CC)(CC)c1ccc(OCS(=O)(=O)c2ccccc2)c(C)c1`, the pIC50 was less than 4.30 in the series with MCF7, less than 4.30 in the series with BXPC-3 and 5.19 with PC-3.
Regarding `CCn1c(C(=O)N[C@@H](CC(=O)O)C(=O)O)ccc1C(CC)(CC)c1ccc(OCS(=O)(=O)c2ccccc2)c(C)c1`, the pIC50 in the series with MCF7, in the series with BXPC-3 and in the series on PC-3 was less than 4.30 throughout.
On to `CCN(CC)CCNC(=O)c1ccc(C(CC)(CC)c2ccc(OCS(C)(=O)=O)c(C)c2)n1CC`, for which the results for the pIC50 in the series with MCF7, with BXPC-3 and in the series with PC-3 were 4.83, 4.47 and 4.33, respectively.
The corresponding values for `CCn1c(C(=O)NCCNC(=O)OC(C)(C)C)ccc1C(CC)(CC)c1ccc(OCS(=O)(=O)c2ccccc2)c(C)c1` are less than 4.30, less than 4.30 and less than 4.30.
The corresponding values for `CCn1c(C(=O)N[C@@H](CO)CCO)ccc1C(CC)(CC)c1ccc(OCS(=O)(=O)c2ccccc2)c(C)c1` are 4.56, less than 4.30 and 4.85.
The corresponding values for `CCn1c(C(=O)NCCC(=O)OC)ccc1C(CC)(CC)c1ccc(OCS(=O)(=O)c2ccccc2)c(C)c1` are less than 4.30, less than 4.30 and 4.39.
`CCn1c(C(=O)N[C@@H](CCC(=O)O)C(=O)O)ccc1C(CC)(CC)c1ccc(OCS(=O)(=O)c2ccccc2)c(C)c1`: the pIC50 in the series with MCF7, in the series on BXPC-3 and in the series with PC-3 was less than 4.30 each time.
With `CCn1c(C(=O)NC(C)(C)CO)ccc1C(CC)(CC)c1ccc(OCS(=O)(=O)c2ccccc2)c(C)c1`, the pIC50 in the series with MCF7 was 4.69; with BXPC-3 it was 4.74; in the series with PC-3 it was 5.01.
The corresponding values for `CCn1c(C(=O)N[C@H](C)C(=O)OC)ccc1C(CC)(CC)c1ccc(OCS(=O)(=O)c2ccccc2)c(C)c1` are less than 4.30, less than 4.30 and less than 4.30.
For the compound `CCN(CC)CCNC(=O)c1ccc(C(CC)(CC)c2ccc(OCS(=O)(=O)c3ccccc3)c(C)c2)n1CC`, the pIC50 is 5.33 in the series on MCF7, 5.20 with BXPC-3 and 5.15 with PC-3. Moreover, the half-life in series [1] was determined as 62.4 min. The same compound had a solubility in series [2] of 117 µg/mL (≈ 207 µM).
Turning to `CCn1c(C(=O)NCCC(=O)O)ccc1C(CC)(CC)c1ccc(OCS(=O)(=O)c2ccccc2)c(C)c1`, the pIC50 in the series with MCF7 is less than 4.30; in the series on BXPC-3 it was less than 4.30; in the series with PC-3 it was 4.84.
Consider `CCn1c(C(=O)N[C@H](C)CO)ccc1C(CC)(CC)c1ccc(OCS(=O)(=O)c2ccccc2)c(C)c1`, for which the results for the pIC50 in the series with MCF7, with BXPC-3 and with PC-3 were 4.97, 5.00 and 5.11, respectively.
The corresponding values for `CCn1c(C(=O)N[C@H](C)C(=O)O)ccc1C(CC)(CC)c1ccc(OCS(=O)(=O)c2ccccc2)c(C)c1` are less than 4.30, 4.70 and 4.70.
Consider `CCN(CC)CCNC(=O)c1cc(C(CC)(CC)c2ccc(OCS(C)(=O)=O)c(C)c2)cn1CC`, for which the pIC50 with MCF7 is 4.79; in the series with BXPC-3, 4.52; in the series with PC-3, 4.44.
As for `CCn1c(C(=O)N[C@H](CO)CCO)ccc1C(CC)(CC)c1ccc(OCS(=O)(=O)c2ccccc2)c(C)c1`, the pIC50 in the series with MCF7 was 4.54; in the series with BXPC-3, 4.80; with PC-3 it was 4.92.
The corresponding values for `CCn1c(C(=O)NCCO)ccc1C(CC)(CC)c1ccc(OCS(=O)(=O)c2ccccc2)c(C)c1` are 4.81, 4.70 and 4.75.
Take `CCn1c(C(=O)NC2(CO)CC2)ccc1C(CC)(CC)c1ccc(OCS(=O)(=O)c2ccccc2)c(C)c1`: the pIC50 in the series on MCF7 is 4.54; with BXPC-3 it was 4.34; in the series on PC-3, 5.45.
The corresponding values for `CCn1c(C(=O)NCC(=O)OC)ccc1C(CC)(CC)c1ccc(OCS(=O)(=O)c2ccccc2)c(C)c1` are less than 4.30, 4.70 and less than 4.30.
As for `CCn1c(C(=O)N[C@@H](C(=O)O)C(C)C)ccc1C(CC)(CC)c1ccc(OCS(=O)(=O)c2ccccc2)c(C)c1`, the pIC50 in the series with MCF7 is 4.35; in the series with BXPC-3, 4.86; in the series with PC-3, 5.51.
The corresponding values for `CCn1c(C(=O)N[C@H](C(=O)O)C(C)C)ccc1C(CC)(CC)c1ccc(OCS(=O)(=O)c2ccccc2)c(C)c1` are 4.61, 4.79 and 5.44.
On to `CCn1c(C(=O)N[C@@H](C)C(=O)OC)ccc1C(CC)(CC)c1ccc(OCS(=O)(=O)c2ccccc2)c(C)c1`, for which the negative-log IC50 (pIC50) was 4.36 in the series with MCF7, 4.75 in the series with BXPC-3 and less than 4.30 in the series on PC-3.
Turning to `CCn1c(C(=O)N[C@H](CC(=O)O)C(=O)O)ccc1C(CC)(CC)c1ccc(OCS(=O)(=O)c2ccccc2)c(C)c1`, the pIC50 in the series on MCF7, in the series on BXPC-3 and in the series on PC-3 was less than 4.30 each time.
As to `CCn1c(C(=O)N[C@H](CCC(=O)O)C(=O)O)ccc1C(CC)(CC)c1ccc(OCS(=O)(=O)c2ccccc2)c(C)c1`, the pIC50 with MCF7, in the series with BXPC-3 and in the series with PC-3 was less than 4.30 each time.
`CCn1c(C(=O)N[C@H](CO)C(C)C)ccc1C(CC)(CC)c1ccc(OCS(=O)(=O)c2ccccc2)c(C)c1`: the pIC50 in the series with MCF7 was 4.59; with BXPC-3, 5.11; with PC-3, 5.14. Also, the half-life in series [1] turned out to be 46.3 min. Besides, the solubility in series [2] worked out at 27.8 µg/mL (≈ 50.1 µM).
For `CCn1c(C(=O)NCCCO)ccc1C(CC)(CC)c1ccc(OCS(=O)(=O)c2ccccc2)c(C)c1`, the pIC50 in the series on MCF7 was 4.38; in the series with BXPC-3, 4.58; in the series on PC-3, 4.95.
As for `CCn1c(C(=O)N[C@@H](CO)C(C)C)ccc1C(CC)(CC)c1ccc(OCS(=O)(=O)c2ccccc2)c(C)c1`, the pIC50 with MCF7 was 4.73; with BXPC-3, 4.88; in the series on PC-3, 4.97.
As for `CCn1c(C(=O)NCCN)ccc1C(CC)(CC)c1ccc(OCS(=O)(=O)c2ccccc2)c(C)c1`, the pIC50 with MCF7 was 5.19; in the series on BXPC-3 it was 5.19; in the series on PC-3, 5.16. In addition, in series [1], the half-life is 34.9 min. The amount in solution in series [2] (solubility) came to 65 µg/mL (≈ 127 µM).
In the case of `CCn1c(C(=O)N[C@H](CO)CCCO)ccc1C(CC)(CC)c1ccc(OCS(=O)(=O)c2ccccc2)c(C)c1`, the negative-log IC50 (pIC50) in the series with MCF7 is 4.50; with BXPC-3, less than 4.30; in the series on PC-3, 5.17.
As to `CCn1c(C(=O)N[C@@H](C)C(=O)O)ccc1C(CC)(CC)c1ccc(OCS(=O)(=O)c2ccccc2)c(C)c1`, the pIC50 was 4.45 in the series on MCF7, 4.68 in the series on BXPC-3 and 4.77 in the series with PC-3.
The corresponding values for `CCn1c(C(=O)NCC(=O)O)ccc1C(CC)(CC)c1ccc(OCS(=O)(=O)c2ccccc2)c(C)c1` are 4.48, less than 4.30 and 4.52.
As for `CCn1c(C(=O)N[C@@H](C)CO)ccc1C(CC)(CC)c1ccc(OCS(=O)(=O)c2ccccc2)c(C)c1`, the pIC50 in the series on MCF7 was 4.97; in the series on BXPC-3, 4.82; in the series on PC-3 it was 5.02. The half-life in series [1] is 43.8 min. Further, the concentration in solution in series [2] (solubility) came to 35.7 µg/mL (≈ 67.8 µM).
With `CCn1c(C(=O)NC2(C(=O)O)CC2)ccc1C(CC)(CC)c1ccc(OCS(=O)(=O)c2ccccc2)c(C)c1`, the pIC50 with MCF7 is 4.39; with BXPC-3, less than 4.30; in the series on PC-3, 4.58.

Source of the values: ChEMBL document CHEMBL4270638, “Sulfonyl-containing phenyl-pyrrolyl pentane analogues: Novel non-secosteroidal vitamin D receptor modulators with favorable physicochemical properties, pharmacokinetic properties and anti-tumor activity” (Eur J Med Chem, 2018).
